ChEMBL document CHEMBL1649583 (Antimicrob Agents Chemother, 2009)
≈ marks a conversion by molar mass, not a printed value.

Key:
[1] = Apparent oral clearance in human adults with pulmonary tuberculosis at 600 mg administered daily for 7 days; assay type: ADME, organism-based; conditions: in vivo
Outline: (§1)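 Plasma was drawn at steady state, predose and at 1, 2, 4, 8, 12, 18 and 24 h, and stored at -80°C. Assay was validated HPLC with 0.5–30 μg/ml standards. A one-compartment population model (NPAG) gave median individual Bayesian estimates; other parameters came from standard equations.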

[2] = Elimination half life in human adults with pulmonary tuberculosis at 600 mg administered twice daily for 7 days; assay type: ADME, organism-based; conditions: in vivo, read-out: beta t1/2 (converted); outline: as §1
[3] = Tmax in human adults with pulmonary tuberculosis at 600 mg administered daily for 7 days; assay type: ADME, organism-based; conditions: in vivo; outline: as §1
[4] = fT>MIC in human adults with pulmonary tuberculosis at 600 mg administered twice daily for 5 days; assay type: functional
Outline: (§2)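 Steady-state plasma profiles after the fifth 600 mg dose, given once or twice daily, were fitted with a one-compartment population model. Concentrations were corrected to free drug assuming 31% protein binding. MIC came from each patient's pretreatment sputum isolate, tested by Bactec 460 and on Middlebrook 7H-10 agar. The result is the percent of the dosing interval with free drug above MIC.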

[5] = Elimination rate constant in human adults with pulmonary tuberculosis at 600 mg administered twice daily for 7 days; assay type: ADME, organism-based; conditions: in vivo; outline: as §1
Homo sapiens [6] = assay: Absorption rate constant in human adults with pulmonary tuberculosis at 600 mg administered twice daily for 7 days; assay type: ADME, organism-based; conditions: in vivo, 168 h
Outline: (§3)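 Adults with pulmonary TB (once daily n=10, twice daily n=9) fasted overnight before the fifth morning dose. Plasma was drawn at steady state predose and 1, 2, 4, 8, 12, 18 and 24 h after dosing, stored at -80°C, and assayed by validated HPLC (standards 0.5–30 μg/ml). ka comes from a one-compartment NPAG population model fitted per regimen, reported as the median of individual Bayesian estimates.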

[7] = fT>MIC in human adults with pulmonary tuberculosis at 600 mg administered once daily for 5 days; assay type: functional; outline: as §2
[8] = Tmax in human adults with pulmonary tuberculosis at 600 mg administered twice daily for 7 days; assay type: ADME, organism-based; conditions: in vivo; outline: as §1
[9] = test system: Mycobacterium tuberculosis; assay: Antimicrobial activity against Mycobacterium tuberculosis in human adults with pulmonary tuberculosis at 600 mg administered daily for 7 days; assay type: functional; conditions: 168 h
[10] = Cmax in human adults with pulmonary tuberculosis at 600 mg administered daily for 7 days; assay type: ADME, organism-based; design: dose 600 mg; conditions: in vivo; outline: as §1
[11] = Elimination rate constant in human adults with pulmonary tuberculosis at 600 mg administered daily for 7 days; assay type: ADME, organism-based; conditions: in vivo; outline: as §1
[12] = Apparent oral clearance in human adults with pulmonary tuberculosis at 600 mg administered twice daily for 7 days; assay type: ADME, organism-based; conditions: in vivo; outline: as §1
[13] = test system: Mycobacterium tuberculosis; assay: Antimicrobial activity against Mycobacterium tuberculosis in human adults with pulmonary tuberculosis at 600 mg administered twice for 7 days; assay type: functional; conditions: 168 h
[14] = Cmax in human adults with pulmonary tuberculosis at 600 mg administered once daily for 5 days; assay type: ADME, organism-based; design: dose 600 mg; conditions: in vivo; outline: as §1
[15] = Cmax in human adults with pulmonary tuberculosis at 600 mg administered twice daily for 5 days; assay type: ADME, organism-based; design: dose 600 mg; conditions: in vivo; outline: as §1
[16] = Elimination half life in human adults with pulmonary tuberculosis at 600 mg administered daily for 7 days; assay type: ADME, organism-based; conditions: in vivo, read-out: beta t1/2 (converted); outline: as §1
Homo sapiens [17] = assay: Absorption rate constant in human adults with pulmonary tuberculosis at 600 mg administered daily for 7 days; assay type: ADME, organism-based; conditions: in vivo, 168 h; outline: as §3
[18] = Cmax in human adults with pulmonary tuberculosis at 600 mg administered twice daily for 7 days; assay type: ADME, organism-based; design: dose 600 mg; conditions: in vivo; outline: as §1

CC(=O)NC[C@H]1CN(c2ccc(N3CCOCC3)c(F)c2)C(=O)O1 [LINEZOLID]
CL/F [1]: 118 mL/min | half-life [2]: 4.6 h | Tmax [3]: 1.5 h | fT>MIC [4]: 100% | k el at 168 h [5]: 5.56e-05 s⁻¹ | ka (Homo sapiens [6]): 2.7 h⁻¹ | fT>MIC [7]: 62.8% | Tmax [8]: 1 h | MIC [9]: 1 µg/mL (≈ 2.96 µM) | Cmax [10]: 14900 ng/mL | k el at 168 h [11]: 5.56e-05 s⁻¹ | CL/F [12]: 80 mL/min | MIC [13]: 0.5 µg/mL (≈ 1.48 µM) | Cmax [14]: 10300 ng/mL | Cmax [15]: 13400 ng/mL | half-life [16]: 2.9 h | ka (Homo sapiens [17]): 1.5 h⁻¹ | Cmax [18]: 19400 ng/mL
